ChEMBL document CHEMBL4477192, “Laxitextines A and B, Cyathane Xylosides from the Tropical Fungus Laxitextum incrustatum” (J Nat Prod, 2016)
Values after ≈ are worked out from the molar mass of the structure shown. Active and inactive are the calls of the source. The rule behind the calls is not given here.

Legend:
Staphylococcus aureus [1] = assay: microbe, parasite or virus in culture; conditions: DSM 1182
Bacillus subtilis = assay: Antimicrobial activity against Bacillus subtilis DSM 10 after 24 to 48 hrs by serial dilution method; format: functional
Staphylococcus aureus [2] = assay: Antimicrobial activity against Staphylococcus aureus DSM 346 at 20 uL of 1 mg/ml compound solution after 24 to 48 hrs by serial dilution method; format: functional
Staphylococcus aureus [3] = assay: Antimicrobial activity against Staphylococcus aureus DSM 346 at 2 uL of 1 mg/ml compound solution after 24 to 48 hrs by serial dilution method; format: functional
Staphylococcus aureus [4] = assay: Antimicrobial activity against Methicillin-resistant Staphylococcus aureus DSM 1182 at 20 uL of 1 mg/ml compound solution after 24 to 48 hrs by serial dilution method; format: functional
L929 = assay: Antiproliferative activity against mouse L929 cells after 5 days by MTT assay; format: functional, cell-based; conditions: L929, 120 h
Procedure, shortened: (§1)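 Serial dilution in 96-well tissue-culture plates starting from 3.0 μL of 1 mg/mL stock. L929 grown in DMEM; MCF-7 and A431 in RPMI; each with 10% FBS. Incubation at 37 °C under 5% CO2 for 5 days. Methanol as negative control, epothilone A as positive control. IC50 in μM.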

HUVEC = assay: Antiproliferative activity against HUVEC after 5 days by MTT assay; format: functional, cell-based; conditions: Homo sapiens, 120 h
A-431 = assay: Antiproliferative activity against human A431 cells after 5 days by MTT assay; format: functional, cell-based; conditions: A-431, 120 h
Procedure, shortened: as §1

MCF7 = assay: Antiproliferative activity against human MCF7 cells after 5 days by MTT assay; format: functional, cell-based; conditions: MCF7, 120 h
Procedure, shortened: as §1

Staphylococcus aureus [5] = conditions: DSM 1182

CN[C@H](CC(C)C)C(=O)N[C@H]1C(=O)N[C@@H](CC(N)=O)C(=O)N[C@H]2C(=O)N[C@H]3C(=O)N[C@H](C(=O)N[C@H](C(=O)O)c4cc(O)cc(O)c4-c4cc3ccc4O)[C@H](O)c3ccc(c(Cl)c3)Oc3cc2cc(c3O[C@@H]2O[C@H](CO)[C@@H](O)[C@H](O)[C@H]2O[C@H]2C[C@](C)(N)[C@H](O)[C@H](C)O2)Oc2ccc(cc2Cl)[C@H]1O [VANCOMYCIN]
MIC (Staphylococcus aureus [1]): 1.6 µg/mL (≈ 1.1 µM)

CC(C)C1=C2[C@H]3CC[C@@H]4CO[C@@]5(O)[C@H](O)CO[C@H]6O[C@@H]([C@@H]4[C@]65O)[C@]3(C)CC[C@@]2(C)CC1
MIC (Bacillus subtilis): 76.7 µM (≈ 33.3 µg/mL) | MIC (Staphylococcus aureus [2]): 17.9 µM | MIC (Staphylococcus aureus [3]): 6.6 µg/mL (≈ 15.2 µM) | MIC (Staphylococcus aureus [4]): 17.9 µM (≈ 7.78 µg/mL) | IC50 (L929): 17.3 µM | IC50 (HUVEC): 4.8 µM | IC50 (A-431): 5.8 µM | IC50 (MCF7): 2.3 µM | MIC (Staphylococcus aureus [5]): inactive

CC(C)C1=C2[C@H]3CC[C@@H]4[C@@H]5O[C@]6(O)[C@@]7(O)[C@@H](OC[C@]6(O)O5)O[C@@H]([C@@H]47)[C@]3(C)CC[C@@]2(C)CC1
MIC (Bacillus subtilis): 37.4 µM (≈ 16.8 µg/mL) | MIC (Staphylococcus aureus [2]): 15.7 µg/mL | MIC (Staphylococcus aureus [3]): inactive | MIC (Staphylococcus aureus [4]): 140 µM (≈ 62.8 µg/mL) | IC50 (L929): 16.1 µM | IC50 (HUVEC): 3.6 µM | IC50 (A-431): 4.9 µM | IC50 (MCF7): 2 µM | MIC (Staphylococcus aureus [5]): inactive
